Measured values as given in article PMC7394584 (OncoTargets and therapy, 2020).
Each block holds one molecule with its values, some of them ahead of it.

Legend:
[1] = stated in introduction, no reference given; cited from earlier work
[2] = test system: MHCC97-H cells' subcutaneous tumor; test: Nude mice subcutaneous tumor model; assay type: in vivo; details: oral; for Tumor Volumes IC50 Values, Solvent control / Tumor Weights IC50 Values, Solvent control / Tumor Volumes IC50 Values, Compound 4 / Tumor Weights IC50 Values, Compound 4: every 2 days, 30 days; for Tumor Volumes IC50 Values, Solvent control / Tumor Weights IC50 Values, Solvent control: agent alone; for Tumor Volumes IC50 Values, Compound 4 / Tumor Weights IC50 Values, Compound 4: agent combined with compound 4 (1 mg/kg)
Method in brief: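 MHCC97-H cells injected subcutaneously into 4–5-week-old nude mice. Dosing started 4–5 days later as oral liquids formulated with PEG and Tween 80, given orally every 2 days (15 doses over 30 days). Test compound at 1 mg/kg; sorafenib at 0.5 or 2 mg/kg. Tumours then excised. Volume = length × width²/2; weight measured on a balance. Inhibitory rates calculated from volume and weight.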

[3] = test system: advanced HCC patients; test: Clinical outcome of sorafenib treatment by mTOR mRNA expression; assay type: in vivo, human; details: sorafenib-treated advanced HCC patients
[4] = test system: phospho-p70S6K (Thr389); test: Western blot, phosphorylation of P70S6K1; assay type: cell-based, human; details: MHCC97-H cells; for phosphorylation of P70S6K1 (Western blot): 1 μmol/L
[5] = test system: phospho-AKT; test: Western blot, phosphorylation of AKT; assay type: cell-based, human; details: MHCC97-H cells; for phosphorylation of AKT (Western blot): 1 μmol/L
Method in brief: (§1)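 MHCC97-H cells (5 × 10^6 per 75T flask) pretreated 12 h with solvent, test compound or reference pathway inhibitors, each at 1 μmol/L, then incubated 24 h. RIPA lysates quantified by BCA; 40 μg protein run on 10–12% SDS-PAGE. Blocking in 5% skim milk/TBS-0.1% Tween-20; rabbit primary antibodies (1:1000, 4°C) against phospho-p70S6K Thr389, phospho-AKT Ser473/Thr308, phospho-ERK and total proteins; β-actin loading control.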

[6] = test system: phospho-ERK; test: Western blot, phosphorylation of ERK; assay type: cell-based, human; details: MHCC97-H cells, 1 μmol/L
Method in brief: as §1

[7] = test system: MHCC97-H cells; test: MTT cell-survival examination; assay type: cell-based; details: compound 4 at 0.03 μmol/L (30 nmol/L)
Method in brief: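 MHCC97-H seeded at 5 × 10^3 cells/well in DMEM + 10% FBS, 37°C, 5% CO2, 24 h. MTT read at OD 490 nm; inhibition = (control − treated)/control × 100%; IC50 calculated from inhibitory rates.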

Structure (SMILES): CO[C@H]1C[C@@H]2CC[C@@H](C)[C@@](O)(O2)C(=O)C(=O)N2CCCC[C@H]2C(=O)O[C@H]([C@H](C)C[C@@H]2CC[C@@H](O)[C@H](OC)C2)CC(=O)[C@H](C)/C=C(\C)[C@@H](O)[C@@H](OC)C(=O)[C@H](C)C[C@H](C)/C=C/C=C/C=C/1C [rapamycin]
logP [1]: > 6

Tumor Volumes IC50 Values, Solvent control [2]: 0.70 ± 0.25 mg/kg | Tumor Weights IC50 Values, Solvent control [2]: 0.78 ± 0.58 mg/kg | Tumor Volumes IC50 Values, Compound 4 [2]: 0.10 ± 0.05 mg/kg | Tumor Weights IC50 Values, Compound 4 [2]: 0.10 ± 0.01 mg/kg
Structure (SMILES): COc1cc2nccc(Oc3ccc(NC(=O)NC4CC4)c(Cl)c3)c2cc1C(N)=O [Lenvatinib]

Structure (SMILES): CO[C@H]1C[C@@H]2CC[C@@H](C)[C@@](O)(O2)C(=O)C(=O)N2CCCC[C@H]2C(=O)O[C@H]([C@H](C)C[C@@H]2CC[C@@H](OCCO)[C@H](OC)C2)CC(=O)[C@H](C)/C=C(\C)[C@@H](O)[C@@H](OC)C(=O)[C@H](C)C[C@H](C)/C=C/C=C/C=C/1C [everolimus]
logP [1]: > 6

Structure (SMILES): CNC(=O)c1cc(Oc2ccc(NC(=O)Nc3ccc(Cl)c(C(F)(F)F)c3)cc2)ccn1 [Sorafenib]
Tumor Volumes IC50 Values, Solvent control [2]: 1.30 ± 0.48 mg/kg | Tumor Weights IC50 Values, Solvent control [2]: 1.57 ± 0.41 mg/kg | Tumor Volumes IC50 Values, Compound 4 [2]: 0.17 ± 0.03 mg/kg | Tumor Weights IC50 Values, Compound 4 [2]: 0.15 ± 0.04 mg/kg | OS (overall survival), median ([3]; mTOR mRNA High (n = 40)): 10.0 M | TTP (time to progress), median ([3]; mTOR mRNA High (n = 40)): 8.0 M | OS (overall survival), median ([3]; mTOR mRNA Low (n = 12)): 16.0 M | TTP (time to progress), median ([3]; mTOR mRNA Low (n = 12)): 12.0 M

Tumor Volumes IC50 Values, Solvent control [2]: 0.92 ± 0.48 mg/kg | Tumor Weights IC50 Values, Solvent control [2]: 1.22 ± 0.72 mg/kg | Tumor Volumes IC50 Values, Compound 4 [2]: 0.43 ± 0.10 mg/kg | Tumor Weights IC50 Values, Compound 4 [2]: 0.55 ± 0.10 mg/kg
Structure (SMILES): CNC(=O)c1cc(Oc2ccc(NC(=O)Nc3ccc(Cl)c(C(F)(F)F)c3)c(F)c2)ccn1 [Regorafenib]

Structure (SMILES): CC(C)(C)OC(=O)Nc1ccc(-c2nc(N3CCOCC3)c3ncn(CCC4OCCO4)c3n2)cc1 [Compound 4, tert-butyl (4-(9-(2-(1,3-dioxolan-2-yl)ethyl)-6-morpholino-9H-purin-2-yl)phenyl)carbamate]
inhibitory activity on mTORC1 (phospho-p70S6K1, Western blot) [4]: definite inhibitory effect | phosphorylation of P70S6K1 (Western blot) [4]: only inhibited the phosphorylation of P70S6K1 | inhibition of activation of mTOR kinase (phosphorylation of P70S6K1) in cells ([4]; compound 4 at 0.03 μmol/L (30 nmol/L)): significantly inhibited the activation of mTOR | MHCC97-H cells' subcutaneous growth ([2]; compound 4 alone at 1 mg/kg): without significantly affecting | activation of mTOR in vivo ([2]; compound 4 at 1 mg/kg): significantly inhibited the activation of mTOR | inhibitory activity on mTORC2 (phospho-AKT SER473, Western blot) [5]: weaker than that on mTORC1 | phosphorylation of AKT (Western blot) [5]: did not affect PI3K or AKT | ERK phosphorylation (Western blot) [6]: did not show a significant inhibitory effect | cytotoxicity on MHCC97-H cells [7]: no obvious cytotoxicity

Structure (SMILES): O=c1cc(N2CCOCC2)oc2c(-c3ccccc3)cccc12 [LY294002]
phosphorylation of P70S6K1 (Western blot) [4]: significantly inhibited | phosphorylation of AKT (Western blot) [5]: significantly inhibited

Tumor Volumes IC50 Values, Solvent control [2]: 1.95 ± 0.55 mg/kg | Tumor Weights IC50 Values, Solvent control [2]: 1.65 ± 0.09 mg/kg | Tumor Volumes IC50 Values, Compound 4 [2]: 0.53 ± 0.20 mg/kg | Tumor Weights IC50 Values, Compound 4 [2]: 0.59 ± 0.07 mg/kg
Structure (SMILES): N#CC1(c2ccc(NC(=O)c3cccnc3NCc3ccncc3)cc2)CCCC1 [Apatinib]

Structure (SMILES): C[C@@H]1CCN(C(=O)CC#N)C[C@@H]1N(C)c1ncnc2[nH]ccc12 [CP690550]
phosphorylation of P70S6K1 (Western blot) [4]: does not affect | phosphorylation of AKT (Western blot) [5]: does not affect | ERK phosphorylation (Western blot) [6]: does not affect

Tumor Volumes IC50 Values, Solvent control [2]: 1.70 ± 0.54 mg/kg | Tumor Weights IC50 Values, Solvent control [2]: 1.60 ± 0.71 mg/kg | Tumor Volumes IC50 Values, Compound 4 [2]: 0.44 ± 0.23 mg/kg | Tumor Weights IC50 Values, Compound 4 [2]: 0.42 ± 0.07 mg/kg
Structure (SMILES): COc1cc2c(Oc3ccc4[nH]c(C)cc4c3F)ccnc2cc1OCC1(N)CC1 [Anlotinib]

Structure (SMILES): CC(C)(C)c1nc(-c2cccc(NS(=O)(=O)c3c(F)cccc3F)c2F)c(-c2ccnc(N)n2)s1 [GSK2118436]
ERK phosphorylation (Western blot) [6]: significantly inhibited ERK phosphorylation
